The results in this text go back to article PMC9072715 (RSC Advances, 2019).

The test system of one data set is rabbit erythrocytes. Description: Hemolysis of red blood cells assay. In kind it is cell-based, NewZealand rabbit. The note with it: 10% rabbit erythrocyte suspension, 3 to 48 μM, 4 hours, room temperature. Summed up: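 Heparinized blood came from a healthy New Zealand rabbit. Erythrocytes were washed three times in saline and diluted to a 10% suspension. The suspension was mixed 1:1 by volume with sample solution (0–48 μM test compound) and left 4 h at room temperature. Hemolysis was then assessed by observation.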

Another data set has as its system MCF-7 cells. Description: CCK-8 anti-proliferative assay, MCF-7. In kind it is cell-based, human. As to conditions: read-out: IC50 MCF-7; MCF-7, CCK-8, 48 h. The essentials: (§1)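 Log-phase cells in DMEM were plated at 1 × 10^4 per well and allowed 12 h at 37 °C and 5% CO2. Test compounds (0–80 μM) were added for 48 h. Medium was replaced with medium containing 10% CCK-8 for 4 h, and A450 was read. Percent inhibition was calculated against the untreated control and doxorubicin (positive control), and IC50 was obtained by curve fitting.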

A further data set deals with HeLa cells. Briefly: CCK-8 anti-proliferative assay, HeLa. As to conditions: Homo sapiens, 48 h, read-out: IC50 HeLa, HeLa, CCK-8, 48 h. In kind it is cell-based. The essentials: as §1

Consider `C/C=C(\C)C(=O)O[C@H]1[C@H](OC(C)=O)[C@]2(CO)[C@H](O)C[C@]3(C)C(=CC[C@@H]4[C@@]5(C)CC[C@H](O[C@@H]6O[C@H](C(=O)O)[C@@H](O[C@@H]7O[C@H](CO)[C@@H](O)[C@H](O)[C@H]7O)[C@H](O)[C@H]6O[C@@H]6O[C@H](CO)[C@@H](O)[C@H](O)[C@H]6O)[C@](C)(CO)[C@@H]5CC[C@]43C)[C@@H]2CC1(C)C` [Compound 6, Escin Ia], for which the Hemolytic effect entry in the data set with rabbit erythrocytes is “showed hemolytic effect at 24 and 48 μM”.
Regarding `C/C=C(/C)C(=O)O[C@H]1[C@H](OC(C)=O)[C@]2(CO)[C@H](O)C[C@]3(C)C(=CC[C@@H]4[C@@]5(C)CC[C@H](O[C@@H]6O[C@H](C(=O)O)[C@@H](O[C@@H]7O[C@H](CO)[C@@H](O)[C@H](O)[C@H]7O)[C@H](O)[C@H]6O[C@@H]6O[C@H](CO)[C@@H](O)[C@H](O)[C@H]6O)[C@](C)(CO)[C@@H]5CC[C@]43C)[C@@H]2CC1(C)C` [Compound 7, Escin Ib], the half-inhibitory concentration (IC50) with MCF-7 cells is above 80 µM; in the data set with HeLa cells, 55 µM.
